Laboratory results reported in ChEMBL document CHEMBL1649139, “A novel gene, erm(41), confers inducible macrolide resistance to clinical isolates of Mycobacterium abscessus but is absent from Mycobacterium chelonae” (2009).
Converted amounts (≈) assume the structure as drawn.

Key:
Type in all cases: functional
[1] = test system: Mycobacteroides abscessus; assay: Antimicrobial activity against Mycobacterium abscessus isolate MC724 at day 14 preincubated with 0.1 ug/ml for 3 days by broth microdilution method
Summary of the method: (§1)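 Clarithromycin MIC by broth microdilution following CLSI guidelines. Before testing, organisms were preincubated for 3 days in medium alone or in clarithromycin or erythromycin (0.01–1 μg/ml), long enough for at least two generations judged by turbidity increase. MICs were read on day 3 and again on extended incubation out to day 14.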

[2] = test system: Mycobacteroides abscessus; assay: Antimicrobial activity against Mycobacterium abscessus isolate MC1448 at day 14 by broth microdilution method; conditions: isolate MC1448, 336 h
Summary of the method: (§2)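 Clarithromycin MIC by CLSI-conforming broth microdilution. Before testing, cultures were preincubated for 3 days, either in medium alone or in clarithromycin or erythromycin (tested range 0.01–1 μg/ml). Preincubation ran for at least two generations, judged by turbidity increase. Plates were read on day 3 and on extended incubation at days 5 to 14.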

[3] = test system: Mycobacteroides abscessus; assay: Antimicrobial activity against Mycobacterium abscessus isolate MC1448 at day 14 preincubated with 0.1 ug/ml erythromycin for 3 days by broth microdilution method; summary of the method: as §2
[4] = test system: Mycobacteroides abscessus; assay: Antimicrobial activity against Mycobacterium abscessus isolate MC1028 at day 3 preincubated with 0.1 ug/ml for 3 days by broth microdilution method; summary of the method: as §2
[5] = test system: Mycobacteroides abscessus; assay: Antimicrobial activity against Mycobacterium abscessus isolate MC879-2 at day 14 preincubated with 0.1 ug/ml erythromycin for 3 days by broth microdilution method
[6] = test system: Mycobacteroides abscessus; assay: Antimicrobial activity against Mycobacterium abscessus isolate MC719 at day 5 by broth microdilution method; conditions: isolate MC719, 120 h; summary of the method: as §1
[7] = test system: Mycobacteroides abscessus; assay: Antimicrobial activity against Mycobacterium abscessus isolate MC720 at day 9 preincubated with 0.1 ug/ml for 3 days by broth microdilution method; summary of the method: as §1
[8] = test system: Mycobacteroides abscessus; assay: Antimicrobial activity against Mycobacterium abscessus isolate MC724 at day 9 by broth microdilution method; conditions: isolate MC724, 216 h
Summary of the method: (§3)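 Clarithromycin MIC by broth microdilution following CLSI guidelines. Organisms were preincubated […], for 3 days before the assay. This allowed at least two generations, judged by the rise in turbidity. The MIC was read at the stated day, with incubation extended from day 3 to as long as 14 days.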

[9] = test system: Mycobacteroides abscessus; assay: Antimicrobial activity against Mycobacterium abscessus isolate MC720 at day 7 preincubated with 0.1 ug/ml for 3 days by broth microdilution method; summary of the method: as §1
[10] = test system: Mycobacteroides abscessus; assay: Antimicrobial activity against Mycobacterium abscessus isolate MC1028 at day 9 preincubated with 0.1 ug/ml erythromycin for 3 days by broth microdilution method; summary of the method: as §2
[11] = test system: Mycobacteroides abscessus; assay: Antimicrobial activity against Mycobacterium abscessus isolate MC879 at day 7 preincubated with 0.1 ug/ml erythromycin for 3 days by broth microdilution method
Summary of the method: (§4)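 To test inducible resistance, cultures were preincubated for 3 days in clarithromycin or erythromycin, within 0.01–1 μg/ml. The period was set so cultures passed at least two generations, judged by turbidity increase. Clarithromycin MIC was then determined by CLSI-conforming broth microdilution and read on the stated day, from day 3 up to 14.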

[12] = test system: Mycobacteroides abscessus; assay: Antimicrobial activity against Mycobacterium abscessus isolate MC879-2 at day 14 preincubated with 0.1 ug/ml for 3 days by broth microdilution method
[13] = test system: Mycobacteroides abscessus; assay: Antimicrobial activity against Mycobacterium abscessus isolate MC724 at day 3 preincubated with 0.1 ug/ml erythromycin for 3 days by broth microdilution method; summary of the method: as §4
[14] = test system: Mycobacteroides abscessus; assay: Antimicrobial activity against Mycobacterium abscessus isolate MC723 at day 3 by broth microdilution method; conditions: isolate MC723, 72 h; summary of the method: as §1
[15] = test system: Mycobacteroides abscessus; assay: Antimicrobial activity against Mycobacterium abscessus isolate MC879-2 at day 3 preincubated with 0.1 ug/ml erythromycin for 3 days by broth microdilution method
[16] = test system: Mycobacteroides abscessus; assay: Antimicrobial activity against Mycobacterium abscessus isolate MC879 at day 7 preincubated with 0.1 ug/ml for 3 days by broth microdilution method; summary of the method: as §4
[17] = test system: Mycobacteroides abscessus; assay: Antimicrobial activity against Mycobacterium abscessus isolate MC720 at day 3 preincubated with 0.1 ug/ml for 3 days by broth microdilution method; summary of the method: as §1
[18] = test system: Mycobacteroides abscessus; assay: Antimicrobial activity against Mycobacterium abscessus isolate MC958 at day 9 preincubated with 0.1 ug/ml for 3 days by broth microdilution method
[19] = test system: Mycobacteroides abscessus; assay: Antimicrobial activity against Mycobacterium abscessus isolate MAB30 at day 14 preincubated with 0.1 ug/ml erythromycin for 3 days by broth microdilution method; summary of the method: as §2
[20] = test system: Mycobacteroides abscessus; assay: Antimicrobial activity against Mycobacterium abscessus isolate MC1028 at day 7 preincubated with 0.1 ug/ml for 3 days by broth microdilution method; summary of the method: as §2
[21] = test system: Mycobacteroides abscessus; assay: Antimicrobial activity against Mycobacterium abscessus isolate MC724 at day 5 by broth microdilution method; conditions: isolate MC724, 120 h; summary of the method: as §3
[22] = test system: Mycobacteroides abscessus; assay: Antimicrobial activity against Mycobacterium abscessus isolate MC719 at day 9 preincubated with 0.1 ug/ml for 3 days by broth microdilution method; summary of the method: as §1
[23] = test system: Mycobacteroides abscessus; assay: Antimicrobial activity against Mycobacterium abscessus isolate MC1448 at day 14 preincubated with 0.1 ug/ml for 3 days by broth microdilution method; summary of the method: as §2
[24] = test system: Mycobacteroides abscessus; assay: Antimicrobial activity against Mycobacterium abscessus isolate MC958 at day 5 preincubated with 0.1 ug/ml erythromycin for 3 days by broth microdilution method
Summary of the method: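 Clinical M. abscessus isolates were preincubated for 3 days, either in medium alone or in clarithromycin or erythromycin at 0.01 to 1 μg/ml, allowing at least two generations of growth judged by turbidity. The clarithromycin MIC was then determined by CLSI-conforming broth microdilution, with plates read on day 3 and on extended incubation (days 5 to 14).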

[25] = test system: Mycobacteroides abscessus; assay: Antimicrobial activity against Mycobacterium abscessus isolate MC1082 at day 3 by broth microdilution method; conditions: isolate MC1082, 72 h; summary of the method: as §2
[26] = test system: Mycobacteroides abscessus; assay: Antimicrobial activity against Mycobacterium abscessus isolate MC724 at day 9 preincubated with 0.1 ug/ml erythromycin for 3 days by broth microdilution method; summary of the method: as §4
[27] = test system: Mycolicibacterium smegmatis; assay: Antimicrobial activity against Mycobacterium smegmatis transformed with erm allele Mycobacterium abscessus isolate MC719 by broth microdilution method
[28] = test system: Mycobacteroides abscessus; assay: Antimicrobial activity against Mycobacterium abscessus isolate MAB30 at day 3 preincubated with 0.1 ug/ml erythromycin for 3 days by broth microdilution method; summary of the method: as §2
[29] = test system: Mycobacteroides abscessus; assay: Antimicrobial activity against Mycobacterium abscessus isolate MC879-2 at day 7 by broth microdilution method; conditions: isolate MC879-2, 168 h
[30] = test system: Mycobacteroides abscessus; assay: Antimicrobial activity against Mycobacterium abscessus isolate MC720 at day 3 by broth microdilution method; conditions: isolate MC720, 72 h; summary of the method: as §1
[31] = test system: Mycobacteroides abscessus; assay: Antimicrobial activity against Mycobacterium abscessus isolate MC723 at day 14 by broth microdilution method; conditions: isolate MC723, 336 h; summary of the method: as §1
[32] = test system: Mycolicibacterium smegmatis; assay: Antimicrobial activity against Mycobacterium smegmatis transformed with erm allele Mycobacterium abscessus isolate MAB30 preincubated with 2 ug/ml erythromycin for 20 to 24 hrs by broth microdilution method
[33] = test system: Mycobacteroides abscessus; assay: Antimicrobial activity against Mycobacterium abscessus isolate MC724 at day 9 preincubated with 0.1 ug/ml for 3 days by broth microdilution method; summary of the method: as §4
[34] = test system: Mycolicibacterium smegmatis; assay: Antimicrobial activity against Mycobacterium smegmatis transformed with erm allele Mycobacterium abscessus isolate MC1028 by broth microdilution method
[35] = test system: Mycobacteroides abscessus; assay: Antimicrobial activity against Mycobacterium abscessus isolate MC1082 at day 7 preincubated with 0.1 ug/ml for 3 days by broth microdilution method; summary of the method: as §2
[36] = test system: Mycobacteroides abscessus; assay: Antimicrobial activity against Mycobacterium abscessus isolate MAB30 at day 9 by broth microdilution method; conditions: isolate MAB30, 216 h; summary of the method: as §2

CC[C@H]1OC(=O)[C@H](C)[C@@H](O[C@H]2C[C@@](C)(OC)[C@@H](O)[C@H](C)O2)[C@H](C)[C@@H](O[C@@H]2O[C@H](C)C[C@H](N(C)C)[C@H]2O)[C@](C)(OC)C[C@@H](C)C(=O)[C@H](C)[C@@H](O)[C@]1(C)O [CLARITHROMYCIN]
MIC [1]: > 32 µg/mL | MIC [2]: > 32 µg/mL | MIC [3]: > 32 µg/mL | MIC [4]: ≤ 0.5 µg/mL | MIC [5]: > 32 µg/mL | MIC [6]: 1 µg/mL (≈ 1.34 µM) | MIC [7]: > 32 µg/mL | MIC [8]: > 32 µg/mL | MIC [9]: > 32 µg/mL | MIC [10]: ≤ 0.5 µg/mL | MIC [11]: > 32 µg/mL | MIC [12]: > 32 µg/mL | MIC [13]: ≤ 0.5 µg/mL | MIC [14]: ≤ 0.5 µg/mL | MIC [15]: > 32 µg/mL | MIC [16]: > 32 µg/mL | MIC [17]: ≤ 0.5 µg/mL | MIC [18]: > 32 µg/mL | MIC [19]: ≤ 0.5 µg/mL | MIC [20]: ≤ 0.5 µg/mL | MIC [21]: 1 µg/mL (≈ 1.34 µM) | MIC [22]: > 32 µg/mL | MIC [23]: > 32 µg/mL | MIC [24]: 4 µg/mL | MIC [25]: ≤ 0.5 µg/mL | MIC [26]: > 32 µg/mL | MIC [27]: 2 µg/mL (≈ 2.67 µM) | MIC [28]: ≤ 0.5 µg/mL | MIC [29]: > 32 µg/mL | MIC [30]: ≤ 0.5 µg/mL | MIC [31]: > 32 µg/mL | MIC [32]: ≤ 0.5 µg/mL | MIC [33]: > 32 µg/mL | MIC [34]: ≤ 0.5 µg/mL | MIC [35]: ≤ 0.5 µg/mL | MIC [36]: ≤ 0.5 µg/mL
